Assay [1] relates to A2780. Put plainly: The compound was tested for cytotoxic activity against A2780 cell line(human ovarian carcinoma ). It is filed as functional, cell-based. The method in brief: (§1)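 Human ovarian carcinoma cells (100–5000) were plated and allowed to adhere overnight. Drug was diluted from DMSO stock into aqueous solution at pH 7.0 and applied continuously for 96 h at 37 °C. Growth was read by SRB protein staining. IC50 is 50% growth inhibition versus drug-free controls, from a representative experiment with 4 replicate wells per concentration and 8 control wells.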

Assay [2] has as its system A2780cisR. Put plainly: The compound was tested for cytotoxic activity against A2780cisR cell line(human ovarian carcinoma ). Format: functional, cell-based. The method in brief: as §1
The subject of assay [3] is CH1. Put plainly: The compound was tested for cytotoxic activity against CH1 cell line(human ovarian carcinoma ). Format: functional, cell-based. The method in brief:
as §1

A short description of assay [4]: (§2) The compound was tested for cytotoxic activity against CH1/Cs cell line(human ovarian carcinoma). Format: functional, cell-based. The method in brief: as §1
Assay [5] has as its system Nucleic Acid. Nature of the assay: Binding affinity against CT-DNA from calf thymus DNA. Format: nucleic-acid assay. The conditions noted are these: Bos taurus. The method in brief:
(§3)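 Ethidium displacement measured fluorometrically at 20 °C (excitation 546 nm, emission 595 nm). Buffer was 10 mM Na2HPO4, 10 mM NaH2PO4, 1 mM EDTA, pH 7.0, with 1.26 µM ethidium bromide and 1 µM of CT-DNA, [poly(dA-dT)]2 or [poly(dG-dC)]2. Drug was added serially from a ~5 mM DMSO stock. C50 (50% loss of bound-ethidium fluorescence) is the mean of three determinations. Kapp = 1.26/C50 × 10^7.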

Another assay concerns HT-29. Put plainly: The compound was tested for cytotoxic activity against HT-29 cell line(human colon adeno carcinoma). Format: functional, cell-based. The procedure, abridged: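 HT29 colon adenocarcinoma cells at 2.5×10^4 cells/mL received drug under protracted exposure for 144 h. Assays were run in triplicate.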
For assay [6], the system named is Nucleic Acid. Nature of the assay: Tested for binding affinity against AT from [poly(dA-dT)]2. It is filed as nucleic-acid assay. The procedure, abridged:
as §3

Assay [7] has as its system Nucleic Acid. Put plainly: Binding affinity against GC from [poly(dG-dC)]2. It is filed as nucleic-acid assay. The procedure, abridged:
as §3

The next assay deals with SK-OV-3. Put plainly: The compound was tested for cytotoxic activity against SKOV-3 cell line(human ovarian carcinoma ). It is filed as functional, cell-based. The procedure, abridged: as §1
For assay [8], the system named is A2780. Put plainly: The compound was tested for cytotoxic activity against A2780/Cs cell line(human ovarian carcinoma. It is filed as functional, cell-based. The procedure, abridged: as §1
For assay [9], the system named is CH1. The description is as §2. Format: functional, cell-based. The procedure, abridged:
as §1

Assay [10] concerns A2780cisR. Put plainly: The compound was tested for cytotoxic activity against A2780cisR cell line(human ovarian carcinoma. It is filed as functional, cell-based. The method in brief:
as §1

For assay [11], the system named is A2780cisR. Nature of the assay: The compound was tested for cytotoxic activity against A2780cisR cell line(human ovarian carcinoma). It is filed as functional, cell-based. The method in brief: as §1

As usually defined, the IC50 is the concentration that inhibits the measured activity by half. Consider `O=C(NCCN1CCCCC1)c1ccc(NCCN2CCCCC2)c2cc3ccccc3nc12`, for which the half-maximal inhibitory concentration (IC50) in the assay with A2780 [1] turned out to be 100 nM; in the assay on A2780cisR [2], 120 nM; in the assay on CH1 [3], 135 nM; in [4], 110 nM; in the assay on HT-29 it was 440 nM; in the assay on SK-OV-3, 140 nM. The values for the K app in the assay with Nucleic Acid [5], in the assay with Nucleic Acid [6] and with Nucleic Acid [7] were 3.4e+07 M⁻¹, 2.7e+07 M⁻¹ and 6.3e+07 M⁻¹, respectively.

As to `CN(C)CCCNC(=O)c1ccc(NCCCN(C)C)c2cc3ccccc3nc12` [listing 1 of 2 here], the IC50 turned out to be 1950 nM in the assay with A2780 [1]; 1250 nM with A2780 [8]; 860 nM in the assay on CH1 [3]; 530 nM in [4]; 710 nM with HT-29; 660 nM in the assay on SK-OV-3.

Take `O=C(NCCN1CCOCC1)c1ccc(NCCN2CCOCC2)c2cc3ccccc3nc12`: the half-maximal inhibitory concentration (IC50) came to 2300 nM in the assay with A2780 [1]; 2500 nM in the assay on A2780cisR [2]; 1850 nM with CH1 [3]; 2150 nM in [4]; 2700 nM in the assay with HT-29; 3200 nM in the assay on SK-OV-3. The K app in the assay on Nucleic Acid [5] was found to be 4.4e+06 M⁻¹; in the assay on Nucleic Acid [6], 5e+06 M⁻¹; in the assay with Nucleic Acid [7] it was 3e+06 M⁻¹.

On to `COc1cccc2c1C(=O)c1c(O)c3c(c(O)c1C2=O)C[C@@](O)(C(=O)CO)C[C@@H]3O[C@H]1C[C@H](N)[C@H](O)[C@H](C)O1` [DOXORUBICIN], for which the IC50 with A2780cisR [2] (Homo sapiens, A2780cisR) is 17 nM; in the assay on CH1 [9] it was 450 nM.

Consider `CN(C)CCNC(=O)c1ccc(NCCN(C)C)c2cc3cc(N)ccc3nc12` [listing 1 of 3 here], for which the IC50 stood at 320 nM with A2780 [1]; 365 nM with A2780cisR [2]; 89 nM in the assay with CH1 [3]; 100 nM with CH1 [9]; 700 nM with HT-29; 155 nM in the assay with SK-OV-3.

As to `CN(C)CCNC(=O)c1ccc(NCCN(C)C)c2cc3ccccc3nc12`, the IC50 with A2780 [1] worked out at 4.3 nM; in the assay with A2780 [8] it was 7 nM; in the assay with CH1 [3], 7 nM; in assay [4] it was 5 nM; in the assay on HT-29 it was 7 nM; in the assay on SK-OV-3 it was 110 nM. The K app in the assay with Nucleic Acid [5] was 1.5e+09 M⁻¹; with Nucleic Acid [6] it was 2.8e+07 M⁻¹; in the assay with Nucleic Acid [7] it was 2.3e+08 M⁻¹.

With CISPLATIN, in the assay with A2780cisR [2] (a2780cisr), the IC50 is 3400 nM.

Take `CN(C)CCCNC(=O)c1ccc(NCCCN(C)C)c2cc3ccccc3nc12` [listing 2 of 2 here]: the IC50 with A2780 [1] turned out to be 1950 nM; in the assay on A2780cisR [2] (Homo sapiens, A2780cisR), 1250 nM; in the assay on CH1 [3], 860 nM; in the assay on CH1 [9], 530 nM; with HT-29 it was 710 nM; in the assay on SK-OV-3 it was 660 nM.

As for `NCCNC(=O)c1ccc(NCCN)c2cc3ccccc3nc12`, the IC50 in the assay on A2780 [1] was 12000 nM; in the assay on A2780cisR [2] it was 3150 nM; with CH1 [3], 1200 nM; in [4] it was 1550 nM; in the assay with HT-29 it was 6940 nM; in the assay on SK-OV-3, 12000 nM. The K app stood at 8.5e+07 M⁻¹ with Nucleic Acid [5], 2.2e+07 M⁻¹ with Nucleic Acid [6] and 5.6e+07 M⁻¹ in the assay with Nucleic Acid [7].

Turning to `CN(C)CCNC(=O)c1ccc(Cl)c2cc3ccccc3nc12`, the IC50 worked out at 2050 nM in the assay with A2780 [1]; 2040 nM in the assay on A2780cisR [2]; 1750 nM in the assay on CH1 [3]; 1900 nM in [4]; 790 nM in the assay on HT-29; 3300 nM with SK-OV-3.

Consider `CN(C)CCNC(=O)c1ccc(NCCN(C)C)c2cc3cc(N)ccc3nc12` [listing 2 of 3 here], for which the results for the K app in the assay on Nucleic Acid [5], with Nucleic Acid [6] and with Nucleic Acid [7] were 1.4e+09 M⁻¹, 2.8e+08 M⁻¹ and 4.1e+08 M⁻¹, respectively.

Take `CN(C)CCNC(=O)c1ccc(NCCN(C)C)c2cc3cc(N)ccc3nc12` [listing 3 of 3 here]: the IC50 in the assay on A2780 [1] stood at 320 nM; in the assay with A2780cisR [2] (Homo sapiens, A2780cisR), 365 nM; with CH1 [3], 89 nM; in the assay on CH1 [9], 100 nM; in the assay with HT-29 it was 700 nM; with SK-OV-3, 155 nM.

For `CCN(CC)CCNC(=O)c1ccc(NCCN(CC)CC)c2cc3ccccc3nc12`, the IC50 in the assay on A2780 [1] is 415 nM; in the assay with A2780cisR [10] it was 475 nM; with CH1 [3], 185 nM; in assay [4] it was 375 nM; with HT-29 it was 580 nM; with SK-OV-3, 500 nM. Besides, the K app in the assay on Nucleic Acid [5] came to 1.5e+08 M⁻¹; in the assay with Nucleic Acid [6], 1.7e+07 M⁻¹; with Nucleic Acid [7], 9.1e+07 M⁻¹.

As for `COc1ccc2nc3c(C(=O)NCCN(C)C)ccc(NCCN(C)C)c3cc2c1`, the IC50 in the assay on A2780 [1] was found to be 96 nM; with A2780cisR [11], 125 nM; in the assay with CH1 [3] it was 50 nM; in assay [4], 44 nM; in the assay on HT-29, 560 nM; in the assay on SK-OV-3, 60 nM. For the same molecule, the K app amounted to 1.9e+07 M⁻¹ with Nucleic Acid [5], 1.4e+07 M⁻¹ in the assay with Nucleic Acid [6] and 5.9e+07 M⁻¹ in the assay on Nucleic Acid [7].

Turning to `CN(C)CCNC(=O)c1ccc(NCCN(C)C)c2c(=O)c3ccccc3[nH]c12`, the IC50 in the assay with A2780 [1] was found to be 15 nM; in the assay on CH1 [3], 20 nM; with HT-29, 94 nM; in the assay on SK-OV-3, 400 nM. Further, the K app with Nucleic Acid [5] was found to be 3.7e+07 M⁻¹.

For `CN(C)CCNC(=O)c1ccc(NCCN(C)C)c2cc3cc(O)ccc3nc12`, the IC50 in the assay on A2780 [1] is 110 nM; with A2780cisR [2] it was 190 nM; in the assay with CH1 [3], 150 nM; in [4], 200 nM; in the assay on HT-29 it was 850 nM; in the assay with SK-OV-3, 900 nM. The K app in the assay with Nucleic Acid [5] worked out at 2.9e+08 M⁻¹; in the assay on Nucleic Acid [6], 3.1e+07 M⁻¹; in the assay on Nucleic Acid [7] it was 1e+08 M⁻¹.

As to `CN(C)CCNC(=O)c1cccc2cc3ccccc3nc12`, the IC50 is 510 nM with A2780 [1]; 570 nM with A2780cisR [2]; 480 nM in the assay on CH1 [3]; 530 nM in assay [4]; 990 nM in the assay on HT-29; 980 nM in the assay on SK-OV-3. Also, the K app came to 1.1e+06 M⁻¹ in the assay on Nucleic Acid [5], 1.4e+06 M⁻¹ in the assay with Nucleic Acid [6] and 1e+06 M⁻¹ in the assay with Nucleic Acid [7].

In the case of `CN(C)CCNC(=O)c1ccc(NCCNCCO)c2cc3ccccc3nc12`, the IC50 in the assay on A2780 [1] worked out at 85 nM; in the assay on A2780cisR [2], 91 nM; with CH1 [3] it was 52 nM; in assay [4] it was 46 nM; in the assay on HT-29, 100 nM; in the assay on SK-OV-3, 240 nM. For the same molecule, the K app was 9.9e+07 M⁻¹ in the assay on Nucleic Acid [5], 4.5e+07 M⁻¹ in the assay on Nucleic Acid [6] and 3e+08 M⁻¹ in the assay on Nucleic Acid [7].
